Data reported in ChEMBL document CHEMBL1127795, “Small-molecule immunostimulants. Synthesis and activity of 7,8-disubstituted guanosines and structurally related compounds” (1994).
“And” between values parts separate entries of the source, which are not always exact repeats. Identical values can stand only once.

What was measured:
Mus musculus [1] = species: Mus musculus; assay: Percent of maximum response was tested to augment the antibody response of B cells to sheep red blood cell challenge; assay type: functional
In short: (§1)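 CBA/CaJ spleen cells depleted of T cells with anti-T cell monoclonal antibody (1:1000, 30 min, 4 °C) then complement (37 °C, 45 min). Cultured ± 0.1% SRBC antigen in serum-containing medium with compound from zero to 10⁻³ M for 4 d. Plaque-forming cells counted in agarose with guinea pig complement. ED50 and maximal response relative to a concurrent standard.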

YAC-1 [2] = assay: Stimulation of natural killer (NK) response in Yac-1 cell line (mouse, lymphoma); Neg indicates a response lower than vehicle control; assay type: functional, cell-based
YAC-1 [3] = assay: Percent of maximum response was tested for its ability to stimulate the natural killer response in murine in vitro cell assays; assay type: functional, Mus musculus
Mus musculus [4] = species: Mus musculus; assay: Tested to augment the antibody response of B cells to sheep red blood cell (SRBC) challenge (adjuvanticity); Neg indicates a response lower than vehicle control; assay type: functional, cell-based; in short: as §1
Mus musculus [5] = species: Mus musculus; assay: Augment antibody response of B cells to sheep red blood cell (SRBC) challenge (adjuvanticity); assay type: functional; details: read-out: ED50 (the source's name); in short: as §1
Mus musculus [6] = species: Mus musculus; assay: Percent of maximum response was tested for its ability to act as B-cell mitogens (mitogenicity); assay type: functional
In short: (§2)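 CBA/CaJ mouse spleen cells (1 × 10⁵/0.2 mL) exposed to graded compound concentrations, dissolved in water or DMSO and diluted in medium, for 24 h. [³H]thymidine then added for a further 24 h; incorporation by scintillation counting. ED50 and maximal response expressed relative to a concurrently run standard (loxoribine in most cases).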

Mus musculus [7] = species: Mus musculus; assay: Ability to act as B-cell mitogens; assay type: functional; details: read-out: ED50 (the source's name); in short: as §2
Mus musculus [8] = species: Mus musculus; assay: Effective dose for its ability to act as B-cell mitogens (mitogenicity); Neg indicates a response lower than vehicle control; assay type: functional; in short: as §2
Mus musculus [9] = assay: In vivo natural killer cell response in splenocytes of mice injected with 2 mg intravenous dose % lysis of YAC-1 cells at effector: target ratio of 200:1; assay type: functional
In short: (§3)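 Mice dosed intravenously with 2 mg compound, with saline as the vehicle control. Spleens were removed 48 h later. Splenocytes were tested against 5 × 10⁴ ⁵¹Cr-labelled YAC-1 target cells in a 4-h ⁵¹Cr-release assay at four effector:target ratios. Results are mean % lysis ± one standard deviation, N = 3–5 mice per group.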

Mus musculus [10] = assay: In vivo natural killer cell response in splenocytes of mice injected with 2 mg intravenous dose % lysis of YAC-1 cells at effector: target ratio of 25:1; assay type: functional; in short: as §3
Mus musculus [11] = assay: In vivo natural killer cell response in splenocytes of mice injected with 2 mg parenteral dose % lysis of YAC-1 cells at effector: target ratio of 50:1; assay type: functional
In short: (§4)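 Each mouse received 2 mg compound, and spleens were taken at 48 h. Splenocyte NK activity was measured as specific lysis of 5 × 10⁴ ⁵¹Cr-labelled YAC-1 cells over 4 h at four effector:target ratios. Results are mean % lysis ± one standard deviation, N = 3–5 mice per group.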

Mus musculus [12] = assay: In vivo natural killer cell response in splenocytes of mice injected with 2 mg parenteral dose % lysis of YAC-1 cells at effector: target ratio of 200:1; assay type: functional; in short: as §4
Mus musculus [13] = assay: In vivo natural killer cell response in splenocytes of mice injected with 2 mg intravenous dose % lysis of YAC-1 cells at effector: target ratio of 50:1; assay type: functional; in short: as §3
Mus musculus [14] = assay: In vivo natural killer cell response in splenocytes of mice injected with 2 mg intravenous dose % lysis of YAC-1 cells at effector: target ratio of 100:1; assay type: functional; in short: as §3
Mus musculus [15] = assay: In vivo natural killer cell response in splenocytes of mice injected with 2 mg parenteral dose % lysis of YAC-1 cells at effector: target ratio of 100:1; assay type: functional; in short: as §4
YAC-1 [16] = assay: Stimulation of natural killer (NK) response in Yac-1 cell line (mouse, lymphoma); assay type: functional; details: read-out: ED50 (the source's name)
Mus musculus [17] = species: Mus musculus; assay: Effective dose was tested for its ability to act as B-cell mitogens (mitogenicity); assay type: functional; details: read-out: ED50 (the source's name); in short: as §2

Structure (SMILES): Nc1nc(O)c2nc3n(c2n1)COCCO3
- Max response (Mus musculus [1]): 0%
- ED50 (YAC-1 [2]): Negative
- Max response (YAC-1 [3]): 6%
- ED50 (Mus musculus [4]): Negative

Structure (SMILES): C=CCn1c(=O)n([C@H]2CO[C@@H](CO)C2)c2nc(N)nc(O)c21
- EC50 (Mus musculus [5]): 83 µM
- Max response (Mus musculus [1]): 10%
- ED50 (YAC-1 [2]): Negative
- Max response (YAC-1 [3]): 0%
- Max response (Mus musculus [6]): 16%
- EC50 (Mus musculus [7]): 272 µM

Structure (SMILES): Nc1nc(O)c2nc(S)n([C@H]3O[C@H](CO)[C@@H](O)[C@H]3O)c2n1
- Max response (Mus musculus [1]): 8%
- ED50 (Mus musculus [8]): Negative
- ED50 (YAC-1 [2]): Negative
- Max response (YAC-1 [3]): 0%
- Max response (Mus musculus [6]): 6%
- ED50 (Mus musculus [4]): Negative

Structure (SMILES): Nc1nc(O)c2c(n1)n(C1OC(CO)[C@@H](O)[C@H]1O)c(=O)n2CCN1CCCCC1 (some centres undefined)
- Max response (Mus musculus [1]): 0%
- ED50 (Mus musculus [8]): Negative
- Max response (Mus musculus [6]): 0%
- ED50 (Mus musculus [4]): Negative

Structure (SMILES): C=CCn1c(=S)n(C2OC(COC(=O)c3ccccc3)[C@H]3OC(C)(C)O[C@@H]23)c2nc(N)nc(O)c21 (some centres undefined)
- EC50 (Mus musculus [5]): 47 µM
- Max response (Mus musculus [1]): 77%
- ED50 (Mus musculus [8]): Negative
- Max response (Mus musculus [6]): 0%

Structure (SMILES): CC1OC(n2c(=O)n(C)c3c(O)nc(N)nc32)[C@H](O)[C@@H]1O (some centres undefined)
- Max response (Mus musculus [1]): 0%
- ED50 (Mus musculus [4]): Negative

Structure (SMILES): C=CCn1c(=O)n(CCCCO)c2nc(N)nc(O)c21
- Max response (Mus musculus [1]): 12%
- Max response (Mus musculus [6]): 16%
- EC50 (Mus musculus [7]): 52 µM
- ED50 (Mus musculus [4]): Negative

Structure (SMILES): C=CCn1c(=O)n(C2CCC(CO)C2)c2nc(N)nc(O)c21 (centres undefined)
- EC50 (Mus musculus [5]): 226 µM
- Max response (Mus musculus [1]): 26%
- ED50 (Mus musculus [8]): Negative
- Max response (Mus musculus [6]): 0%

Structure (SMILES): C=CCn1c(=O)n(C2C=CC(CO)O2)c2nc(N)nc(O)c21 (centres undefined)
- Ratio (Mus musculus [9]): 47.4
- Ratio (Mus musculus [10]): 16.1
- EC50 (Mus musculus [5]): 6 µM
- Max response (Mus musculus [1]): 45%
- Ratio (Mus musculus [11]): 25.2
- Ratio (Mus musculus [12]): 50.8
- Ratio (Mus musculus [13]): 25.7
- Ratio (Mus musculus [14]): 36.4
- Max response (YAC-1 [3]): 89%
- Max response (Mus musculus [6]): 84%
- EC50 (Mus musculus [7]): 30 µM
- Ratio (Mus musculus [15]): 33.2 and 15.7
- EC50 (YAC-1 [16]): 11 µM

Structure (SMILES): Cn1c(=O)n2c3c1c(=O)nc(N)n3CC1OC2[C@H](O)C1O (single isomer, unassigned)
- Max response (Mus musculus [1]): 9%
- ED50 (Mus musculus [8]): Negative
- ED50 (YAC-1 [2]): Negative
- Max response (YAC-1 [3]): 6%
- Max response (Mus musculus [6]): 0%
- ED50 (Mus musculus [4]): Negative

Structure (SMILES): C=CCn1c(=O)n(C2C[C@H](O)C(CO)O2)c2nc(N)nc(O)c21 (some centres undefined)
- EC50 (Mus musculus [5]): 30 µM
- Max response (Mus musculus [1]): 99%
- EC50 (Mus musculus [17]): 134 µM
- Max response (YAC-1 [3]): 75%
- Max response (Mus musculus [6]): 131%
- EC50 (YAC-1 [16]): 100 µM

Structure (SMILES): N#Cc1ccc(Cn2c(=O)n(C3OC(CO)[C@@H](O)[C@H]3O)c3nc(N)nc(O)c32)cc1 (some centres undefined)
- EC50 (Mus musculus [5]): 15 µM
- Max response (Mus musculus [1]): 50%
- ED50 (YAC-1 [2]): Negative
- Max response (YAC-1 [3]): 0%

Structure (SMILES): CCCn1c(=O)n(C2CCC(CO)O2)c2nc(NC(=O)C(C)(C)C)nc(O)c21 (centres undefined)
- Max response (Mus musculus [1]): 19%
- ED50 (Mus musculus [8]): Negative
- ED50 (YAC-1 [2]): Negative
- Max response (YAC-1 [3]): 0%
- Max response (Mus musculus [6]): 4%
- ED50 (Mus musculus [4]): Negative
